ChEMBL document CHEMBL5614453 (ACS Med Chem Lett, 2024)
Each block holds one compound with its values, some of them ahead of it. The source made the active and inactive calls.

Assays:
Mus musculus [1] = assay: Antihyperalgesic activity in CFA induced CD-1 albino mouse assessed as inhibition of mechanical allodynia by measuring paw withdrawal threshold at 330 mg/kg, po measured after 20 to 100 mins by von frey test; assay type: functional, organism-based; settings: time 20-100 min
How it was run: (§1)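 Von Frey testing before dosing and every 20 min afterward. Read-out is the weight (g) the animal tolerated on the paw. Mean of 6 mice from 2 experimental sets; compared with pretest (0 min) and with vehicle-treated controls.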

Mus musculus [2] = assay: Antihyperalgesic activity in CFA induced CD-1 albino mouse assessed as inhibition of thermal hyperalgesia by measuring licking latency at 330 mg/kg, po measured after 20 to 100 mins by hot plate test; assay type: functional, organism-based; settings: time 20-100 min
How it was run: (§2)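 Hot plate test before dosing and every 20 min after. Time (s) to first hind-paw licking recorded. Mean of 6 mice from 2 experimental sets; compared with pretest (0 min) and vehicle controls.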

Mus musculus [3] = assay: Antihyperalgesic activity in CFA induced CD-1 albino mouse assessed as inhibition of mechanical hyperalgesia by measuring paw withdrawal latency at 330 mg/kg, po measured after 20 to 100 mins by paw pressure test; assay type: functional, organism-based; settings: time 20-100 min
How it was run: (§3)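 Mechanical hyperalgesia measured by Paw Pressure test before dosing and every 20 min afterward, as paw-withdrawal latency (s). Values are means of 6 mice over 2 experimental sets; statistics vs pretest (0 min) and vs vehicle-treated controls.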

Carbonic anhydrase 1 = Carbonic anhydrase 1 (Homo sapiens, UniProt P00915); assay: Inhibition of human CA1 preincubated for 15 mins by phenol red dye based stopped flow CO2 hydration assay
Carbonic anhydrase 9 = Carbonic anhydrase 9 (Homo sapiens, UniProt Q16790); assay: Inhibition of human CA9 preincubated for 15 mins by phenol red dye based stopped flow CO2 hydration assay
Mus musculus [4] = assay: Antihyperalgesic activity in CFA induced CD-1 albino mouse assessed as inhibition of mechanical hyperalgesia by measuring paw withdrawal latency at 220 mg/kg, po measured every 20 mins by paw pressure test; assay type: functional, organism-based; how it was run: as §3
Mus musculus [5] = assay: Antihyperalgesic activity in CFA induced CD-1 albino mouse assessed as inhibition of mechanical allodynia by measuring paw withdrawal threshold at 220 mg/kg, po measured every 20 mins by von frey test; assay type: functional, organism-based; how it was run: as §1
Carbonic anhydrase 4 = Carbonic anhydrase 4 (Homo sapiens, UniProt P22748); assay: Inhibition of human CA4 preincubated for 15 mins by phenol red dye based stopped flow CO2 hydration assay
Carbonic anhydrase 7 = Carbonic anhydrase 7 (Homo sapiens, UniProt P43166); assay: Inhibition of human CA7 preincubated for 15 mins by phenol red dye based stopped flow CO2 hydration assay
Mus musculus [6] = assay: Antihyperalgesic activity in CFA induced CD-1 albino mouse assessed as inhibition of thermal hyperalgesia by measuring licking latency at 220 mg/kg, po measured every 20 mins by hot plate test; assay type: functional, organism-based; how it was run: as §2
Carbonic anhydrase 12 = Carbonic anhydrase 12 (Homo sapiens, UniProt O43570); assay: Inhibition of human CA12 preincubated for 15 mins by phenol red dye based stopped flow CO2 hydration assay
Carbonic anhydrase 2 = Carbonic anhydrase 2 (Homo sapiens, UniProt P00918); assay: Inhibition of human CA2 preincubated for 15 mins by phenol red dye based stopped flow CO2 hydration assay
Mus musculus [7] = assay: Antihyperalgesic activity in CFA induced CD-1 albino mouse assessed as inhibition of thermal hyperalgesia by measuring licking latency at 50 to 200 mg/kg, po measured after 80 mins by hot plate test; assay type: functional, organism-based; settings: dose 50-200 mg/kg; how it was run: as §2
Mus musculus [8] = assay: Antihyperalgesic activity in CFA induced CD-1 albino mouse assessed as inhibition of thermal hyperalgesia by measuring licking latency at 50 to 200 mg/kg, po measured after 40 mins by hot plate test; assay type: functional, organism-based; settings: dose 50-200 mg/kg; how it was run: as §2
Mus musculus [9] = assay: Antihyperalgesic activity in po dosed CFA induced CD-1 albino mouse assessed as inhibition of mechanical allodynia by measuring paw withdrawal threshold measured every 20 mins by von frey test; assay type: functional, organism-based; settings: dose 50-200 mg/kg; how it was run: as §1
Mus musculus [10] = assay: Antihyperalgesic activity in CFA induced CD-1 albino mouse assessed as inhibition of mechanical allodynia by measuring paw withdrawal threshold at 50 to 200 mg/kg, po measured after 80 mins by von frey test; assay type: functional, organism-based; settings: dose 50-200 mg/kg; how it was run: as §1
Mus musculus [11] = assay: Antihyperalgesic activity in po dosed CFA induced CD-1 albino mouse assessed as inhibition of mechanical hyperalgesia by measuring paw withdrawal latency measured every 20 mins by paw pressure test; assay type: functional, organism-based; settings: dose 50-200 mg/kg; how it was run: as §3
Mus musculus [12] = assay: Antihyperalgesic activity in CFA induced CD-1 albino mouse assessed as inhibition of mechanical hyperalgesia by measuring paw withdrawal latency at 50 to 200 mg/kg, po measured after 40 mins by paw pressure test; assay type: functional, organism-based; settings: dose 50-200 mg/kg; how it was run: as §3
Mus musculus [13] = assay: Antihyperalgesic activity in po dosed CFA induced CD-1 albino mouse assessed as inhibition of thermal hyperalgesia by measuring licking latency measured every 20 mins by hot plate test; assay type: functional, organism-based; settings: dose 50-200 mg/kg; how it was run: as §2
Mus musculus [14] = assay: Antihyperalgesic activity in CFA induced CD-1 albino mouse assessed as inhibition of mechanical allodynia by measuring paw withdrawal threshold at 50 to 200 mg/kg, po measured after 40 mins by von frey test; assay type: functional, organism-based; settings: dose 50-200 mg/kg; how it was run: as §1
Mus musculus [15] = assay: Antihyperalgesic activity in CFA induced CD-1 albino mouse assessed as inhibition of mechanical hyperalgesia by measuring paw withdrawal latency at 50 to 200 mg/kg, po measured after 80 mins by paw pressure test; assay type: functional, organism-based; settings: dose 50-200 mg/kg; how it was run: as §3
Mus musculus [16] = assay: Antihyperalgesic activity in CFA induced CD-1 albino mouse assessed as inhibition of mechanical allodynia by measuring paw withdrawal threshold at 270 to 405 mg/kg, po measured every 20 mins by von frey test; assay type: functional, organism-based; settings: dose 270-405 mg/kg
Mus musculus [17] = assay: Antihyperalgesic activity in CFA induced CD-1 albino mouse assessed as increase in pain threshold by measuring licking latency at 270 mg/kg, po measured after 40 mins by hot plate test; assay type: functional, organism-based
How it was run: (§4)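 Mice received an intraplantar CFA injection, and vehicle-treated animals served as controls. Thermal hyperalgesia was measured by hot plate as time in s to the first hind-paw licking. Readings were taken before dosing and every 20 min afterwards. Values are the mean of 6 mice from 2 experimental sets.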

Mus musculus [18] = assay: Antihyperalgesic activity in CFA induced CD-1 albino mouse assessed as increase in pain threshold by measuring licking latency at 405 mg/kg, po measured after 40 mins by hot plate test; assay type: functional, organism-based; how it was run: as §4
Mus musculus [19] = assay: Antihyperalgesic activity in CFA induced CD-1 albino mouse assessed as increase in pain threshold by measuring paw withdrawal latency at 405 mg/kg, po measured after 40 mins by von frey test; assay type: functional, organism-based
Mus musculus [20] = assay: Antihyperalgesic activity in CFA induced CD-1 albino mouse assessed as increase in pain threshold by measuring paw withdrawal latency at 270 mg/kg, po measured after 40 mins by paw pressure test; assay type: functional
How it was run: (§5)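 Inflammatory pain was induced by intraplantar CFA, with vehicle-treated controls. Mechanical hyperalgesia was measured by paw pressure test as paw withdrawal latency (s), before dosing and every 20 min after. Values are the mean of 6 mice from 2 experimental sets.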

Mus musculus [21] = assay: Antihyperalgesic activity in CFA induced CD-1 albino mouse assessed as inhibition of mechanical hyperalgesia by measuring paw withdrawal latency at 270 to 405 mg/kg, po measured every 20 mins by paw pressure test; assay type: functional, organism-based; settings: dose 270-405 mg/kg; how it was run: as §5
Mus musculus [22] = assay: Antihyperalgesic activity in CFA induced CD-1 albino mouse assessed as increase in pain threshold by measuring paw withdrawal latency at 405 mg/kg, po measured after 40 mins by paw pressure test; assay type: functional, organism-based; how it was run: as §5
Mus musculus [23] = assay: Antihyperalgesic activity in CFA induced CD-1 albino mouse assessed as increase in pain threshold by measuring paw withdrawal latency at 270 mg/kg, po measured after 40 mins by von frey test; assay type: functional
How it was run: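 Intraplantar CFA was used to induce inflammatory pain in mice, with vehicle-treated controls. Mechanical allodynia was measured by Von Frey test as the weight (g) tolerated on the paw, before dosing and every 20 min after. Values are the mean of 6 mice from 2 experimental sets.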

Sequence of Carbonic anhydrase 12 (O43570 whole entry): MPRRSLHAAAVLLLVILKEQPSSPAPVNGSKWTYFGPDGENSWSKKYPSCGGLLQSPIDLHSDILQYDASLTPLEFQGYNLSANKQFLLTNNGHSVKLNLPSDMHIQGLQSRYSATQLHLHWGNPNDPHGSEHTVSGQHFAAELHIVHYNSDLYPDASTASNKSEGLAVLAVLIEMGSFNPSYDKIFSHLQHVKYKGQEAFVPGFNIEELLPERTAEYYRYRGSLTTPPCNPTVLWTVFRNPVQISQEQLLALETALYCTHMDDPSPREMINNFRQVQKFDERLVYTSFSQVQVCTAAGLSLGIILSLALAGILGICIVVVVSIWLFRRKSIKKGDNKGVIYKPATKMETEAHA
Sequence of Carbonic anhydrase 4 (P22748 whole entry): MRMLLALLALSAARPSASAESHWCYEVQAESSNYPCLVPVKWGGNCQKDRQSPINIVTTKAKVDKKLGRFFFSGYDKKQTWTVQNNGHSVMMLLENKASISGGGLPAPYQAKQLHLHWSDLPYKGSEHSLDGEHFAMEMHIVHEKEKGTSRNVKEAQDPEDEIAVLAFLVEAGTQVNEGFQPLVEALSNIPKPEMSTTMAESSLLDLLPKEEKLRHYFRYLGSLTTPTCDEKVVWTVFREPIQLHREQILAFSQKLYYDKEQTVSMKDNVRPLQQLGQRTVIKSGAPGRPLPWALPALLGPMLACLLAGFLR
Sequence of Carbonic anhydrase 7 (P43166 whole entry): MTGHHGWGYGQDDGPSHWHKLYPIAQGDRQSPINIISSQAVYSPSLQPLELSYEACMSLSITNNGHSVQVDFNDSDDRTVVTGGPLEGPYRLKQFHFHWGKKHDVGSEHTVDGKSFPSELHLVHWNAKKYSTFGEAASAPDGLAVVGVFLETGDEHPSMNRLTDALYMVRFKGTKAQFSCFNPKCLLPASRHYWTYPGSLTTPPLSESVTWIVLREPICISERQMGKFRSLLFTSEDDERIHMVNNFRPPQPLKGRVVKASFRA
Sequence of Carbonic anhydrase 1 (P00915 whole entry): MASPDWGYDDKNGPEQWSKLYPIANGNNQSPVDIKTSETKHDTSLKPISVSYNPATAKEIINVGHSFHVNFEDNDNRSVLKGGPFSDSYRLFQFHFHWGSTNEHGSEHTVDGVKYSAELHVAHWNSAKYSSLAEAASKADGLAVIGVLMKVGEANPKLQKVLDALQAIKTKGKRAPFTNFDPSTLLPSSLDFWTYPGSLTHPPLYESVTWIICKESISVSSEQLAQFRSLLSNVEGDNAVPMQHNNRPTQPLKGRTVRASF

Ki (Carbonic anhydrase 1): 72.5 µM | Ki (Carbonic anhydrase 9): 10.9 µM | Ki (Carbonic anhydrase 4): 77.3 µM | Ki (Carbonic anhydrase 7): 18.5 µM | Ki (Carbonic anhydrase 12): 14 µM | Ki (Carbonic anhydrase 2): 64.3 µM
Compound: CC(=O)Sc1ccccc1C(=O)O
Activity (Mus musculus [1]): Active | Activity (Mus musculus [2]): Active | Activity (Mus musculus [3]): Active | Activity (Mus musculus [4]): Active | Activity (Mus musculus [5]): Active | Activity (Mus musculus [6]): Active

Ki (Carbonic anhydrase 1): > 100 µM | Ki (Carbonic anhydrase 9): > 100 µM | Ki (Carbonic anhydrase 4): > 100 µM | Ki (Carbonic anhydrase 7): > 100 µM | Ki (Carbonic anhydrase 12): > 100 µM
Compound: CC(=O)Oc1ccccc1C(=O)O [ASPIRIN]
Activity (Mus musculus [7]): inactive | Activity (Mus musculus [8]): Active | Activity (Mus musculus [9]): Dose-Dependent Effect | Activity (Mus musculus [10]): inactive | Activity (Mus musculus [11]): Dose-Dependent Effect | Activity (Mus musculus [12]): Active | Activity (Mus musculus [13]): Dose-Dependent Effect | Activity (Mus musculus [14]): Active | Activity (Mus musculus [15]): inactive

Compound: CC(=O)[Se]c1ccccc1C(=O)O
Activity (Mus musculus [16]): Active | Activity (Mus musculus [17]): Active | Ki (Carbonic anhydrase 1): 5.2 µM | Activity (Mus musculus [18]): inactive | Ki (Carbonic anhydrase 9): 1.4 µM | Activity (Mus musculus [19]): inactive | Activity (Mus musculus [20]): >50% | Ki (Carbonic anhydrase 4): 48 µM | Ki (Carbonic anhydrase 7): 5.2 µM | Activity (Mus musculus [21]): Active | Activity (Mus musculus [22]): inactive | Ki (Carbonic anhydrase 12): 8.2 µM | Activity (Mus musculus [23]): >50% | Ki (Carbonic anhydrase 2): 32 µM
